Source: publication PMC4706799 (Cancer prevention research (Philadelphia, Pa.), 2015)
Values joined by “and” are separate entries in the source; they are usually repeats but may differ in a detail not shown here. Equal entries are not always repeated.

Key:
[1] = cited from earlier work
[2] = cited from earlier work; remark: listed apart in the source
[3] = system: AKT; test: Western blot, pAKT and AKT; assay type: cell-based; conditions: Tu212, Tu686, MSK-LEUK1
[4] = system: Bcl-xL; test: Western blot, Bcl-xL expression; assay type: cell-based; conditions: Tu212 and Tu686, 24 h
Summary of the method: (§1)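 Tu212 and Tu686 cells were treated with test compound at indicated doses for 24 h. Whole-cell lysates were immunoblotted for Bcl-2 family proteins (Bcl-2, Bcl-xL, Mcl-1, Bid, Bim, PUMA, NOXA), using 20 µg protein per lane on 8–12% SDS-PAGE and PVDF transfer. β-Actin or GAPDH served as loading control; detection was by enhanced chemiluminescence.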

[5] = system: Tu212; test: SRB growth inhibition assay, Tu212; assay type: cell-based
Summary of the method: (§2)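 SCCHN lines were kept in DMEM/F12 (1:1) with 10% heat-inactivated FBS at 37 °C and 5% CO2; MSK-Leuk1 was kept in keratinocyte basal medium. Cells were seeded in 96-well plates, incubated overnight, then exposed for 72 h to a range of test-compound concentrations (DMSO stock diluted in RPMI, final DMSO <0.1%). Growth inhibition was read by sulforhodamine B staining, and IC50 was calculated by software.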

[6] = system: SCCHN cell lines; test: Annexin V-PE staining for apoptosis; assay type: cell-based; conditions: for concentration sufficient to induce ~80% apoptosis: by 48 h, annexin V-PE
[7] = system: FOXO1 and 3; test: Western blot, FOXO phosphorylation; assay type: cell-based; conditions: Tu686 cells, multiple sites
Summary of the method: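 Tu686 cells were exposed to test compound, and whole-cell lysates were probed by Western blot for phospho-FOXO1a and phospho-FOXO3a. Equal protein (20 µg) was separated on 8–12% SDS-PAGE and blotted to PVDF, with β-actin or GAPDH as loading control and enhanced chemiluminescence detection. Blots shown represent three independent experiments.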

[8] = system: MSK cell line; test: Annexin V-PE staining for apoptosis, MSK; assay type: cell-based; conditions: 24 h treatment
Summary of the method: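 MSK-Leuk1 premalignant cells, grown in keratinocyte basal medium, were seeded in 6-cm plates to 40–50% confluency. They were treated for 24 h with test compound at doses chosen per cell line (DMSO stock diluted in RPMI, final DMSO <0.1%). Cells were trypsinized, washed in cold PBS, stained with annexin V-PE plus 7-AAD for 15 min at room temperature, and read by flow cytometry. Three independent experiments; mean ± SD; paired two-tailed t-test versus untreated control.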

[9] = system: Tu686 SCCHN xenografts; test: Nude mouse xenograft model; assay type: in vivo, nude mice; conditions: for effect on tumor volume: 50 mg/kg i.p., once/day, five days/week, 17 days
[10] = system: SQCCY1; test: SRB growth inhibition assay, SQCCY1; assay type: cell-based
Summary of the method: as §2

[11] = system: 886LN; test: SRB growth inhibition assay, 886LN; assay type: cell-based; conditions: 72 h
Summary of the method: as §2

[12] = system: Tu177; test: SRB growth inhibition assay, Tu177; assay type: cell-based
Summary of the method: as §2

[13] = system: EGFR mRNA; test: Real-time qPCR, EGFR mRNA; assay type: cell-based; conditions: Tu212 and Tu686
[14] = system: EGFR; test: Western blot, pEGFR and EGFR; assay type: cell-based; conditions: Tu212, Tu686, MSK-LEUK1
[15] = system: AKT mRNA; test: Real-time qPCR, AKT mRNA; assay type: cell-based; conditions: Tu212 and Tu686
[16] = system: JHU022; test: SRB growth inhibition assay, JHU022; assay type: cell-based
Summary of the method: as §2

[17] = system: Bcl-2 mRNA; test: Real-time qPCR, Bcl-2 mRNA; assay type: cell-based; conditions: Tu212 and Tu686
Summary of the method: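 Tu212 and Tu686 cells were treated with test compound at 1 µM and 2 µM (T1) or 2 µM and 3 µM (T2), respectively. Total RNA was column-extracted, and 2 µg was reverse transcribed to cDNA. Bcl-2 mRNA was quantified by SYBR Green real-time qPCR and compared with the corresponding untreated control.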

[18] = system: PARP; test: Western blot for PARP cleavage; assay type: cell-based; conditions: Tu212, Tu686, MSK-LEUK1, 24 h
Summary of the method: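 Tu212, Tu686 and MSK-Leuk1 cells were treated with test compound at indicated doses for 24 h. Whole-cell lysates (20 µg protein) were run on 8–12% SDS-PAGE and transferred to PVDF. Blots were probed with a PARP antibody recognising both full-length and cleaved forms, with β-actin or GAPDH as loading control, and detected by enhanced chemiluminescence.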

[19] = system: PCI-13; test: SRB growth inhibition assay, PCI-13; assay type: cell-based
Summary of the method: as §2

[20] = system: Bcl-2; test: Western blot, Bcl-2 expression; assay type: cell-based; conditions: Tu212 and Tu686, 24 h
Summary of the method: as §1

[21] = system: Tu686; test: SRB growth inhibition assay, Tu686; assay type: cell-based
Summary of the method: as §2

[22] = Body weight and organ toxicity in xenograft study; assay type: in vivo; conditions: 50 mg/kg i.p., 17 days
[23] = system: MSK-Leuk1; test: SRB growth inhibition assay, MSK-Leuk1; assay type: cell-based; conditions: 72 h
Summary of the method: as §2

[24] = system: mTOR pathway (S6 and 4EBP1); test: Western blot, mTOR pathway readouts; assay type: cell-based; conditions: Tu212, Tu686, MSK-LEUK1
Summary of the method: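 Tu212, Tu686 and MSK-Leuk1 cells were treated with different doses of test compound. Whole-cell lysates (20 µg protein, 8–12% SDS-PAGE, PVDF) were immunoblotted for p-mTOR, p-S6, S6, p-4EBP1 and 4EBP1, with β-actin or GAPDH loading control and chemiluminescent detection. Blots shown represent three independent experiments.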

[25] = Pharmacokinetic study, plasma LC/MS/MS; assay type: in vivo, A/J mice
[26] = system: cytochrome c; test: Cytochrome c release in the cytoplasm; assay type: cell-based; conditions: Tu212 cells
Summary of the method: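 Tu212 cells were treated with test compound. Cytosolic and mitochondrial fractions were separated and immunoblotted for cytochrome c, with ERK as cytoplasmic control and Cox4 as mitochondrial control. Equal protein (20 µg) was run on 8–12% SDS-PAGE, transferred to PVDF and detected by enhanced chemiluminescence. Blots shown represent three independent experiments.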

[27] = system: Bid; test: Western blot, Bid expression; assay type: cell-based; conditions: Tu212 and Tu686, 24 h
Summary of the method: as §1

[28] = system: UM-22B; test: SRB growth inhibition assay, UM-22B; assay type: cell-based; conditions: 72 h
Summary of the method: as §2

[29] = system: Mcl-1; test: Western blot, Mcl-1 expression; assay type: cell-based; conditions: Tu212 and Tu686, 24 h
Summary of the method: as §1

[30] = system: Bim; test: Western blot, Bim expression; assay type: cell-based; conditions: Tu212 and Tu686, 24 h
Summary of the method: as §1

[31] = cited from earlier work; remark: listed apart in the source
[32] = system: premalignant (MSK-LEUK1) and malignant SCCHN cell lines; test: SRB growth inhibition assay, cell line panel; assay type: cell-based; conditions: 72 h, read-out: IC50 values, range over the cell lines
Summary of the method: as §2

[33] = female, A/J, mouse, plasma, po, 200 mg/kg

COc1cc(/C=C/C(=O)C(=Cc2ccc(F)c(F)c2)C(=O)/C=C/c2ccc(O)c(OC)c2)ccc1O [CDF]
accumulation in pancreatic tissue, fold higher than curcumin [1]: 10.6 fold
systemic drug level, fold greater than curcumin [1]: 2.7 fold

O=C1/C(=C/c2ccccc2F)CNC/C1=C\c1ccccc1F [EF24]
fold better anti-cancer efficacy than natural curcumin in vitro [2]: ~ 10 fold

COc1cc(/C=C/C(=O)/C=C/c2cc(OC)c(O)c(OC)c2)cc(OC)c1O [FLLL12]
phosphorylation of AKT [3]: inhibited the phosphorylation
total AKT protein [3]: inhibited
expression of Bcl-xL [4]: remained mostly unchanged
IC50 ([5]; Tu212, 72 h, SRB assay): 0.46 µM
fold more potent than curcumin in inducing apoptosis ([6]; SCCHN cell lines): 5–10 fold
concentration sufficient to induce ~80% apoptosis [6]: 1 to 3 µM
phosphorylation of FOXO1 and 3 [7]: strongly inhibited the phosphorylation
apoptosis [8]: more than 80%
effect on tumor volume [9]: significantly reduced tumor volume
IC50 ([10]; SQCCY1, 72 h, SRB assay): 1.55 µM
IC50 ([11]; 886LN, SRB assay): 0.72 µM
IC50 ([12]; Tu177, 72 h, SRB assay): 450 nM
mRNA expression of EGFR [13]: strongly inhibited the mRNA expression
phosphorylation of EGFR [14]: inhibited the phosphorylation
total EGFR protein [14]: inhibited
mRNA expression of AKT [15]: strongly inhibited the mRNA expression
IC50 ([16]; JHU022, 72 h, SRB assay): 770 nM
expression of Bcl-2 mRNA [17]: increased rather than decreased
cleavage of PARP [18]: markedly induced the cleavage of PARP
IC50 ([19]; PCI-13, 72 h, SRB assay): 0.35 µM
expression of Bcl-2 protein [20]: inhibited
IC50 ([21]; Tu686, 72 h, SRB assay): 0.68 µM
toxicity (H&E of major organs, body weight) [22]: without inducing any notable toxicity
IC50 ([23]; MSK-Leuk1 (premalignant), SRB assay): 0.35 µM
phosphorylation of S6 and 4EBP1 [24]: strongly inhibited phosphorylation
AUC (0-∞) ([25]; 200 mg/kg oral): 418.5 ng·h/mL
AUC, fold greater than curcumin ([25]; 200 mg/kg oral): 3–4 fold
Cmax, fold greater than curcumin ([25]; 200 mg/kg oral): 4.3 fold and ~ 4.0 fold and 3–4 fold
terminal elimination half-life (t½) ([25]; 200 mg/kg oral): 4.8 h
Tmax ([25]; 200 mg/kg oral, DMSO/0.5% CMC, plasma): 30 min
Cmax ([25]; 200 mg/kg oral, plasma): 241.5 ng/mL
release of cytochrome c in the cytoplasm [26]: caused release of cytochrome c
expression of Bid (full length) [27]: inhibited
IC50 ([28]; UM-22B, SRB assay): 0.57 µM
expression of Mcl-1 [29]: remained mostly unchanged
expression of Bim [30]: increased

CN1C/C(=C\c2ccccn2)C(=O)/C(=C/c2ccccn2)C1 [UBS109]
fold better anti-cancer efficacy than natural curcumin in vitro [2]: ~ 10 fold

O=C1/C(=C/c2ccccn2)CNC/C1=C\c1ccccn1 [compound 31]
fold better anti-cancer efficacy than natural curcumin in vitro [2]: ~ 10 fold

COc1cc(/C=C/C(=O)CC(=O)/C=C/c2ccc(O)c(OC)c2)ccc1O [curcumin, reference compound]
phosphorylation of AKT [3]: inhibited the phosphorylation
total AKT protein [3]: inhibited
IC50 ([5]; TU212, 72 h): 6.97 µM
concentration sufficient to induce ~80% apoptosis [6]: 10 to 15 µM
oral bioavailability [31]: ~ 1%
effect on tumor volume [9]: had no effect
efficacy in xenograft study ([9]; 150 mg/kg, earlier study, data not shown): did not find any efficacy
IC50 ([10]; 72 h): 12.6 µM
IC50 [11]: 17.4 µM
IC50 ([12]; 72 h): 5250 nM
IC50 [32]: 4.53 to 17.4 µM
mRNA expression of EGFR [13]: strongly inhibited the mRNA expression
phosphorylation of EGFR [14]: inhibited the phosphorylation
total EGFR protein [14]: inhibited
mRNA expression of AKT [15]: strongly inhibited the mRNA expression
IC50 ([16]; 72 h): 4530 nM
IC50 ([19]; 72 h): 5.73 µM
IC50 ([21]; Tu 686, 72 h): 6.7 µM
IC50 [23]: 6.81 µM
AUC(0-inf) [25, 33]: 131 ng·h/mL
Cmax [25, 33]: 55.6 ng/mL
Tmax [25, 33]: 15 min
half-life [25, 33]: 462 min
IC50 [28]: 7.76 µM
